The record followed here is PubChem BioAssay AID602424 (Sanford-Burnham Center for Chemical Genomics, 2012).

Calls of active or inactive are those of the source.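 How the source made its calls: active means IC50 at or below 20 µM; inactive means the rest.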 A value given as a limit tells only on which side of the number the result lay.

In this assay the target is Glucose-6-phosphate 1-dehydrogenase (Homo sapiens) (UniProt P11413). The assay is described as follows: blockers of human G6PD activity – biochemical, fluorescence, dose response, set 4, selectivity assay for PfG6PD antimalarial inhibitor project, SAR follow-up (AID 602424). Conditions: recombinant human G6PD, NADPH-diaphorase-resazurin fluorescence. Put shortly: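 System: human glucose-6-phosphate dehydrogenase enzyme (hG6PD); Technique: resazurin-diaphorase fluorescence, Ex 530 nm, Em 590 nm; Also added: 320 µM glucose-6-phosphate substrate plus 6 µM NADP cofactor; Times: 90 min enzyme reaction at room temperature, in dark; Control set: no-substrate wells as low control; Compound: concentration series with 0.8% DMSO.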
Chain of Glucose-6-phosphate 1-dehydrogenase (Homo sapiens) (P11413 whole entry, looked up): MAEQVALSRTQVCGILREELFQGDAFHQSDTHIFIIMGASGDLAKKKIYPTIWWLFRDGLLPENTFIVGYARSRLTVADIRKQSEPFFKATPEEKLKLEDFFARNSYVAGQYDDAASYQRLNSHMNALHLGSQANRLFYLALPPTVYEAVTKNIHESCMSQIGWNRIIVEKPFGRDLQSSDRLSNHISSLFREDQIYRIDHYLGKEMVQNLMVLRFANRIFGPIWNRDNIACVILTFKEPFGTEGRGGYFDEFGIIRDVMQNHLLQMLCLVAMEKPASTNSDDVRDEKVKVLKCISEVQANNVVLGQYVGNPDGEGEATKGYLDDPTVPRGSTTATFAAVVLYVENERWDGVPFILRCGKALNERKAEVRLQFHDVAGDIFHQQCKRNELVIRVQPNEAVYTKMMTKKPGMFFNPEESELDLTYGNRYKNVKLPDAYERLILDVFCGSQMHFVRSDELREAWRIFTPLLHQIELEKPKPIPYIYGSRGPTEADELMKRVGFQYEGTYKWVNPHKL
`CN1CCCC1CNC(=O)c1ccc2c(c1)NC(=O)c1ccccc1S2` (configuration not stated): the IC50 is > 80 µM (inactive).
In the case of `CCCN1CCC(NC(=O)c2ccc3c(c2)NC(=O)c2ccccc2S3)C1` (configuration not stated) it was > 80 µM (inactive); in that of `O=C(NC[C@H]1CCCN1)c1ccc2c(c1)NC(=O)c1ccccc1S2`, > 80 µM (inactive); in that of `CCN1CCC[C@@H]1CNC(=O)c1ccc2c(c1)NC(=O)c1cccc(C)c1S2`, > 80 µM (inactive).
In the case of `CCN1CCC[C@@H]1CNC(=O)c1ccc2c(c1)NC(=O)c1ccccc1N2` it was > 80 µM (inactive).
The result for `CCN1CCC[C@@H]1CNC(=O)c1ccc2c(c1)NC(=O)c1cc(C)ccc1S2` reads > 80 µM (inactive); that for `CN1CCCCC1CNC(=O)c1ccc2c(c1)NC(=O)c1ccccc1S2` (configuration not stated), > 80 µM (inactive).
Take `CCN1CCCCC1CNC(=O)c1ccc2c(c1)NC(=O)c1ccccc1S2` (configuration not stated): the IC50 was > 80 µM (inactive).
Consider `CCCCCCN1CCCC1CNC(=O)c1ccc2c(c1)NC(=O)c1ccccc1S2` (configuration not stated), for which the IC50 was > 80 µM (inactive).
Take `CCCN1CCCCC1CNC(=O)c1ccc2c(c1)NC(=O)c1ccccc1S2` (configuration not stated): the IC50 is > 80 µM (inactive).
For `CN1CCC(NC(=O)c2ccc3c(c2)NC(=O)c2ccccc2S3)C1` (configuration not stated), the IC50 is > 80 µM (inactive).
The result for `CCN1CCC[C@@H]1CNC(=O)c1ccc2c(c1)NC(=O)c1cc(F)ccc1S2` reads > 80 µM (inactive); that for `CCCCN1CCCC1CNC(=O)c1ccc2c(c1)NC(=O)c1ccccc1S2` (configuration not stated), > 80 µM (inactive); that for `CCN1CCC(NC(=O)c2ccc3c(c2)NC(=O)c2ccccc2S3)C1` (configuration not stated), > 80 µM (inactive).
As to `CCCN1CCC[C@@H]1CNC(=O)c1ccc2c(c1)NC(=O)c1ccccc1S2`, the IC50 was > 80 µM (inactive).
The result for `O=C(NCC1CCCCN1)c1ccc2c(c1)NC(=O)c1ccccc1S2` (configuration not stated) reads > 80 µM (inactive).
In the case of `CCN1CCC[C@@H]1CNC(=O)c1ccc2c(c1)NC(=O)c1ccc(F)cc1S2` it was > 80 µM (inactive).
